Experimental findings from ChEMBL document CHEMBL2069305, “Discovery and optimization of a series of liver X receptor antagonists” (Bioorg Med Chem Lett, 2012) are described below.

Data set [1] concerns the target T1, Oxysterols receptor LXR-beta (Homo sapiens, UniProt P55055).
T1 sequence (P55055 whole entry): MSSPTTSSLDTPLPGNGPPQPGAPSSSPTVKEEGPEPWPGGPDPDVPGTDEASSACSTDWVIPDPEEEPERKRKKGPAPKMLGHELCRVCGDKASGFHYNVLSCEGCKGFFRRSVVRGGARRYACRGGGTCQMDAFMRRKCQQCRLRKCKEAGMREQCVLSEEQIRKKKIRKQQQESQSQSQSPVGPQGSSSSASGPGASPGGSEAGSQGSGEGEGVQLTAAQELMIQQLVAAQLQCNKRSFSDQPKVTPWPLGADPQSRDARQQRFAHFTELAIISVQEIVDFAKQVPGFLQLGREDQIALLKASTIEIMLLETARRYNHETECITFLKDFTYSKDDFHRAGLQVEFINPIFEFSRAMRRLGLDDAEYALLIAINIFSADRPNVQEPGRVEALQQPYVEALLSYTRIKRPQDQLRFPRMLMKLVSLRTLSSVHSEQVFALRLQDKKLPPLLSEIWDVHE
The data set is described as follows: Displacement of [3H]N-(4-(1,1,1,3,3,3-hexafluoro-2-hydroxypropan-2-yl)phenyl)-N-methylbenzenesulfonamide from GST-tagged LXRbeta ligand binding domain after 1 hr by scintillation proximity assay. On the technique in general: Displacement assays read how much labelled ligand stays bound in the presence of the test substance.

The nature of data set [2]: Oral bioavailability in Sprague-Dawley rat at 5 mg/kg. The class given is ADME, organism-based. The conditions noted are these: in vivo. The method, boiled down:
(§1)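 Male Sprague–Dawley rats given a single oral dose of 5 mg/kg; three animals per study.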

In data set [3] the test system is Liver microsomes. Briefly: Drug metabolism in rat liver microsomes assessed as isobutyl-hydroxylation. The class given is ADME, Microsome. Background: Microsomes from liver hold many membrane-bound enzymes, among them those of drug oxidation.
A short description of data set [4]: Clearance in Sprague-Dawley rat at 0.5 mg/kg, iv. The class given is ADME, organism-based. Set-up: dose 0.5 mg/kg, route intravenous. The following applies: in vivo. In outline: (§2)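 Single intravenous dose of 0.5 mg/kg in rats; three animals per study.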
Data set [5] can be described thus: AUC in Sprague-Dawley rat at 5 mg/kg, po. The class given is ADME, organism-based. Set-up: dose 5 mg/kg, route oral. The following applies: plasma. The method, boiled down:
as §1

The test system of the next data set is HEK293. The data set is described as follows: Cytotoxicity against human HEK293 cells. In kind it is cell-based.
Data set [6] is described as follows: Volume of distribution at steady state in Sprague-Dawley rat at 0.5 mg/kg, iv. In kind it is ADME, organism-based. Set-up: dose 0.5 mg/kg, route intravenous. The following applies: in vivo, read-out: Vdss. In outline:
as §2

Data set [7] is described as follows: Metabolic stability in rat liver microsomes assessed as compound remaining at 1 uM after 30 mins. The conditions noted are these: read-out: Stability. The class given is ADME, Microsome.
Data set [8] in a line: AUC in Sprague-Dawley rat at 0.5 mg/kg, iv. Set-up: dose 0.5 mg/kg, route intravenous. The class given is ADME, organism-based. The conditions noted are these: plasma. The method, boiled down: as §2
Data set [9] can be described thus: Mean residence time in Sprague-Dawley rat at 0.5 mg/kg, iv. In kind it is ADME, organism-based. Set-up: dose 0.5 mg/kg, route intravenous. The conditions noted are these: in vivo. In outline: as §2
Data set [10] relates to Liver microsomes. Briefly: Drug metabolism in rat liver microsomes assessed as oxidative cleavage of isobutyl group. The class given is ADME, Microsome.
Data set [11] concerns the target T1, Oxysterols receptor LXR-beta. The data set is described as follows: Antagonist activity at LXRbeta ligand binding domain expressed in HEK293 cells coexpressing GAL4 assessed as decrease in […]N-(4-(1,1,1,3,3,3-hexafluoro-2-hydroxypropan-2-yl)phenyl)-N-methylbenzenesulfonamide-induced activity after 20 hrs by luciferase reporter gene assay. In kind it is cell-based.

For orientation: IC50 means the concentration at which inhibition is half-maximal. Regarding `CN(c1ccc(C(O)C(F)(F)F)cc1)S(=O)(=O)c1ccccc1` (stereo unspecified), the IC50 in data set [1] was greater than 10 µM.

Regarding `CN(c1ccc(C(O)(c2nnn[nH]2)C(F)(F)F)cc1)S(=O)(=O)c1ccccc1` (stereo unspecified), in data set [1], the IC50 was greater than 10 µM.

On to `CN(c1ccc(C(O)(Cc2ccccc2)C(F)(F)F)cc1)S(=O)(=O)c1ccccc1` (stereo unspecified), for which the IC50 in data set [1] was greater than 10 µM.

As to `CN(c1ccc(C(O)(c2ncc[nH]2)C(F)(F)F)cc1)S(=O)(=O)c1ccccc1` (stereo unspecified), the IC50 in data set [1] is greater than 10 µM.

Compound `CN(c1ccc(C(O)(c2nnc[nH]2)C(F)(F)F)cc1)S(=O)(=O)c1ccccc1` (stereo unspecified) showed an IC50 in data set [1] greater than 10 µM.

In [1], `CC(C)CC#CC(O)(c1ccc(N(C)S(=O)(=O)c2ccccc2)cc1)C(F)(F)F` (stereo unspecified) returned an IC50 greater than 30 µM.

Broadly, the bioavailability is dose-corrected exposure relative to a reference, in per cent. The term clearance denotes the rate of elimination divided by the concentration. A high value points to efficient removal. In general, AUC refers to concentration integrated over time. A lower AUC goes with low exposure. What is called MRT is a mean duration of stay, worked out from the concentration-time curve. In [2], `CC(C)CN(c1ccc(C(O)(C#Cc2ccc(S(C)(=O)=O)cc2)C(F)(F)F)cc1)S(=O)(=O)c1ccccc1` (stereo unspecified) displayed a bioavailability of 9%. In addition, the Drug metabolism result with Liver microsomes [3] and in the data set with Liver microsomes [10] was “Active” each time. The clearance in [4] was 80 mL/min/kg. Besides, the AUC in data set [5] is 86 ng·h/mL; in [8], 102 ng·h/mL. Besides, the Activity entry in the data set on HEK293 was “Non-toxic”. In addition, the Vd in data set [6] came to 4.4 L/kg. Moreover, the remaining at 0.5 h, 1 µM in [7] was less than 5%. Further, the MRT in data set [9] was found to be 1.3 h.

On to `CC(C)CN(c1ccc(C(O)(C#Cc2ccc(S(C)(=O)=O)cc2)C(F)(F)F)cc1)S(=O)(=O)c1cccc(C#N)c1` (stereo unspecified), for which the Activity entry with HEK293 is “Non-toxic”.

As to `CC(C)CN(c1ccc(C(O)(C#Cc2ccc(S(=O)(=O)c3ccccc3)cc2)C(F)(F)F)cc1)S(=O)(=O)c1cccc(C#N)c1` (stereo unspecified), the IC50 in data set [11] and in data set [1] was greater than 10 µM throughout.

For `CS(=O)(=O)c1ccc(C#CC(O)(c2ccc(N(CC(F)(F)F)S(=O)(=O)c3ccccc3)cc2)C(F)(F)F)cc1` (stereo unspecified), the remaining at 0.5 h, 1 µM in data set [7] stood at 85%.

Take `CS(=O)(=O)c1ccc(C#CC(O)(c2ccc(N(CCC(F)(F)F)S(=O)(=O)c3ccccc3)cc2)C(F)(F)F)cc1` (stereo unspecified): the remaining at 0.5 h, 1 µM in [7] was determined as 42%.

On to `CC(C)(C)CN(c1ccc(C(O)(C#Cc2ccc(S(C)(=O)=O)cc2)C(F)(F)F)cc1)S(=O)(=O)c1ccccc1` (stereo unspecified), for which, in data set [7], the remaining at 0.5 h, 1 µM was determined as 36%.

In data set [2], `CS(=O)(=O)c1ccc(C#CC(O)(c2ccc(N(CC3CC3)S(=O)(=O)c3ccccc3)cc2)C(F)(F)F)cc1` (stereo unspecified) displayed a bioavailability of 31%. In data set [4], the clearance was 18.3 mL/min/kg. Moreover, the AUC in data set [5] turned out to be 1380 ng·h/mL. The Vd in data set [6] amounted to 2.3 L/kg. Further, the remaining at 0.5 h, 1 µM in data set [7] was greater than 95%. In [9], this compound gave an MRT of 2.2 h.

As for `CS(=O)(=O)c1ccc(C#CC(O)(c2ccc(N(CC3CCC3)S(=O)(=O)c3ccccc3)cc2)C(F)(F)F)cc1` (stereo unspecified), the remaining at 0.5 h, 1 µM in data set [7] was less than 5%.

For `CS(=O)(=O)c1ccc(C#CC(O)(c2ccc(N(CC3CCCC3)S(=O)(=O)c3ccccc3)cc2)C(F)(F)F)cc1` (stereo unspecified), the remaining at 0.5 h, 1 µM in [7] is less than 5%.

`CN(c1ccc(C(C)(O)C(F)(F)F)cc1)S(=O)(=O)c1ccccc1` (stereo unspecified) returned an IC50 in data set [1] greater than 10 µM.
